Columns and labels:
Assay type in all cases: functional, cell-based
[1] = target: T1, Solute carrier organic anion transporter family member 2B1 (Homo sapiens, UniProt O94956); assay: TP_TRANSPORTER: uptake (pH 5.0) of Estrone-3-sulfate at a concentration of 5.43 nM in OATP-B-expressing HEK293 cells; conditions: hek293, pH 5, 0.00543 µM
T1 sequence (O94956 whole entry): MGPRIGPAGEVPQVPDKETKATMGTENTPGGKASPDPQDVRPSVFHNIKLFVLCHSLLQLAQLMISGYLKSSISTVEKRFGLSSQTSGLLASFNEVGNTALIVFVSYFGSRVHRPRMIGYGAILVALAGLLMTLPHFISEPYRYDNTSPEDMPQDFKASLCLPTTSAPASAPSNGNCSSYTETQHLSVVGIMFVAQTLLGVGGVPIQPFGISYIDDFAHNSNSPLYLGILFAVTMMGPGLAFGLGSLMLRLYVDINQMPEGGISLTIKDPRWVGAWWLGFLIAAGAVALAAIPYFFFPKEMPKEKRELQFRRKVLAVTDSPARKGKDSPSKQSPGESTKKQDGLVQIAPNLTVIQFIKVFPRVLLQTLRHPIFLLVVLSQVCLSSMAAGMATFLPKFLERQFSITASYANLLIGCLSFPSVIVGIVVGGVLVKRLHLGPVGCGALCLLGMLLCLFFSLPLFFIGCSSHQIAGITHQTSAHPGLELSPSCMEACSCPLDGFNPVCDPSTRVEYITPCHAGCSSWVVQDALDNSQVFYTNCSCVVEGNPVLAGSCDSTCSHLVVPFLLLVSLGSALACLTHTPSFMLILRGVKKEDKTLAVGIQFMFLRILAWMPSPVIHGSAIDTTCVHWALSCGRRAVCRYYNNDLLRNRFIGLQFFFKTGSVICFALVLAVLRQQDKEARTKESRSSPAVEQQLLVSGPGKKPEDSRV
Procedure, shortened: (§1)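 OATP-B- or vector-transfected HEK293 cells were harvested 40-48 h after transfection and preincubated 20 min at 37°C in pH 7.4 HEPES saline. [3H]estrone-3-sulfate uptake was run for 1 min in uptake medium at pH 5.0 or 7.4 and stopped by silicone-oil centrifugal filtration. Radioactivity was counted by scintillation, corrected for [14C]inulin adsorption and given as µL/mg protein. Mock uptake was subtracted; n=3-4.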

[2] = target: T1, Solute carrier organic anion transporter family member 2B1; assay: TP_TRANSPORTER: uptake (pH 7.4) of Estrone-3-sulfate at a concentration of 5.43 nM in OATP-B-expressing HEK293 cells; conditions: hek293, pH 7.4, 0.00543 µM; procedure, shortened: as §1
[3] = target: T1, Solute carrier organic anion transporter family member 2B1; assay: TP_TRANSPORTER: uptake (pH 7.4) of Pravastatin at a concentration of 14.7 u M in OATP-B-expressing HEK293 cells; conditions: hek293, pH 7.4, 14.7 µM
Procedure, shortened: (§2)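 HEK293 cells transiently transfected with pcDNA3/OATP-B (calcium phosphate) or empty vector were used 40-48 h later. Suspensions were preincubated 20 min at 37°C in HEPES saline (pH 7.4), then incubated 10 min in MES/Tris-buffered uptake medium (pH 5.0 or 7.4). Cells were separated by silicone-oil centrifugal filtration. Uptake was inulin-corrected, expressed as µL/mg protein, and mock-subtracted; n=3-4.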

[4] = target: T1, Solute carrier organic anion transporter family member 2B1; assay: TP_TRANSPORTER: uptake (pH 5.0) of Pravastatin at a concentration of 14.7 u M in OATP-B-expressing HEK293 cells; conditions: hek293, pH 5, 14.7 µM; procedure, shortened: as §2
[5] = target: T1, Solute carrier organic anion transporter family member 2B1; assay: TP_TRANSPORTER: uptake (pH 7.4) of Dehydroepiandrosterone-3-sulfate at a concentration of 2.98 nM in OATP-B-expressing HEK293 cells; conditions: hek293, pH 7.4, 0.00298 µM
Procedure, shortened: (§3)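 HEK293 cells transiently transfected with OATP-B cDNA (calcium phosphate) or vector alone (mock), used 40-48 h later as suspensions. Preincubated 20 min at 37°C in HEPES buffer pH 7.4, then incubated with radiolabeled compound in uptake medium pH 5.0 or 7.4. DHEAS was taken up for 5 min; estradiol-17ß-glucuronide for 10 min. Cells separated by silicone oil/paraffin centrifugal filtration and counted by scintillation. Uptake (µL/mg protein) corrected for [14C]inulin adsorption; mock subtracted; n=3 or 4.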

[6] = target: T1, Solute carrier organic anion transporter family member 2B1; assay: TP_TRANSPORTER: uptake (pH 5.0) of Dehydroepiandrosterone-3-sulfate at a concentration of 2.98 nM in OATP-B-expressing HEK293 cells; conditions: hek293, pH 5, 0.00298 µM; procedure, shortened: as §3
[7] = target: T1, Solute carrier organic anion transporter family member 2B1; assay: TP_TRANSPORTER: uptake (pH 5.0) of Fexofenadine at a concentration of 10 u M in OATP-B-expressing HEK293 cells; conditions: hek293, pH 5, 10 µM
Procedure, shortened: (§4)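 Transiently transfected OATP-B or mock HEK293 cells were preincubated 20 min at 37°C (pH 7.4), then exposed for 30 min to uptake medium at pH 5.0 or 7.4. Pellets were collected through silicone oil, sonicated, extracted in 50% methanol, dried and quantified by HPLC (ODS column, fluorescence ex 240/em 290 nm). Results are µL/mg protein after mock subtraction; n=3-4.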

[8] = target: T1, Solute carrier organic anion transporter family member 2B1; assay: TP_TRANSPORTER: uptake (pH 7.4) of Fexofenadine at a concentration of 10 u M in OATP-B-expressing HEK293 cells; conditions: hek293, pH 7.4, 10 µM; procedure, shortened: as §4
[9] = target: T1, Solute carrier organic anion transporter family member 2B1; assay: TP_TRANSPORTER: uptake (pH 7.4) of Lactate at a concentration of 1.91 u M in OATP-B-expressing HEK293 cells; conditions: hek293, pH 7.4, 1.91 µM; procedure, shortened: as §2
[10] = target: T1, Solute carrier organic anion transporter family member 2B1; assay: TP_TRANSPORTER: uptake (pH 5.0) of Lactate at a concentration of 1.91 u M in OATP-B-expressing HEK293 cells; conditions: hek293, pH 5, 1.91 µM; procedure, shortened: as §2
[11] = target: T1, Solute carrier organic anion transporter family member 2B1; assay: TP_TRANSPORTER: uptake (pH 7.4) of Estradiol-17beta-D-glucuronide at a concentration of 5.72 nM in OATP-B-expressing HEK293 cells; conditions: hek293, pH 7.4, 0.00572 µM; procedure, shortened: as §3
[12] = target: T1, Solute carrier organic anion transporter family member 2B1; assay: TP_TRANSPORTER: uptake (pH 5.0) of Estradiol-17beta-D-glucuronide at a concentration of 5.72 nM in OATP-B-expressing HEK293 cells; conditions: hek293, pH 5, 0.00572 µM; procedure, shortened: as §3
[13] = substrate: C[C@]12CC[C@@H]3c4ccc(OS(=O)(=O)O)cc4CC[C@H]3[C@@H]1CCC2=O; assay: TP_TRANSPORTER: uptake (pH 7.4) in OATP-B-expressing HEK293 cells
Procedure, shortened: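 OATP-B- or mock-transfected HEK293 suspensions. Preincubated 20 min at 37°C at pH 7.4, then substrate uptake in medium at pH 7.4 (Tris-adjusted). Uptake was separated by centrifugal filtration through oil and measured by scintillation, or by HPLC-fluorescence for fexofenadine. Expressed as cell-to-medium ratio (µL/mg protein), corrected by [14C]inulin space; OATP-B-specific = transfected minus mock; n=3 or 4.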

[14] = substrate: C[C@]12CC[C@@H]3c4ccc(OS(=O)(=O)O)cc4CC[C@H]3[C@@H]1CCC2=O; assay: (§5) TP_TRANSPORTER: uptake (pH 5.0) in OATP-B-expressing HEK293 cells
[15] = substrate: CC[C@H](C)C(=O)O[C@H]1C[C@H](O)C=C2C=C[C@H](C)[C@H](CC[C@@H](O)C[C@@H](O)CC(=O)O)[C@H]21; assay: as §5

C[C@]12CC[C@@H]3c4ccc(OS(=O)(=O)O)cc4CC[C@H]3[C@@H]1CCC2=O [ESTRONE SULFURIC ACID]
Activity [1]: substrate [+] | Activity [2]: substrate [+]

CC[C@H](C)C(=O)O[C@H]1C[C@H](O)C=C2C=C[C@H](C)[C@H](CC[C@@H](O)C[C@@H](O)CC(=O)O)[C@H]21 [PRAVASTATIN]
Activity [3]: is not a substrate [-] | Activity [4]: substrate [+]

C[C@]12CC[C@H](OS(=O)(=O)O)CC1=CC[C@@H]1[C@@H]2CC[C@]2(C)C(=O)CC[C@@H]12 [PRASTERONE SULFURIC ACID]
Activity [5]: substrate [+] | Activity [6]: substrate [+]

CC(C)(C(=O)O)c1ccc(C(O)CCCN2CCC(C(O)(c3ccccc3)c3ccccc3)CC2)cc1 (stereo not given) [FEXOFENADINE]
Activity [7]: substrate [+] | Activity [8]: substrate [+]

C[C@@H](O)C(=O)O [D-LACTIC ACID]
Activity [9]: is not a substrate [-] | Activity [10]: is not a substrate [-]

C[C@]12CC[C@@H]3c4ccc(O)cc4CC[C@H]3[C@@H]1CC[C@@H]2O[C@@H]1O[C@H](C(=O)O)[C@@H](O)[C@H](O)[C@H]1O [ESTRADIOL 17B GLUCURONIDE]
Activity [11]: is not a substrate [-] | Activity [12]: is not a substrate [-]

B1: Solute carrier organic anion transporter family member 2B1 (Homo sapiens) (protein)
chain: MGPRIGPAGEVPQVPDKETKATMGTENTPGGKASPDPQDVRPSVFHNIKLFVLCHSLLQLAQLMISGYLKSSISTVEKRFGLSSQTSGLLASFNEVGNTALIVFVSYFGSRVHRPRMIGYGAILVALAGLLMTLPHFISEPYRYDNTSPEDMPQDFKASLCLPTTSAPASAPSNGNCSSYTETQHLSVVGIMFVAQTLLGVGGVPIQPFGISYIDDFAHNSNSPLYLGILFAVTMMGPGLAFGLGSLMLRLYVDINQMPEGGISLTIKDPRWVGAWWLGFLIAAGAVALAAIPYFFFPKEMPKEKRELQFRRKVLAVTDSPARKGKDSPSKQSPGESTKKQDGLVQIAPNLTVIQFIKVFPRVLLQTLRHPIFLLVVLSQVCLSSMAAGMATFLPKFLERQFSITASYANLLIGCLSFPSVIVGIVVGGVLVKRLHLGPVGCGALCLLGMLLCLFFSLPLFFIGCSSHQIAGITHQTSAHPGLELSPSCMEACSCPLDGFNPVCDPSTRVEYITPCHAGCSSWVVQDALDNSQVFYTNCSCVVEGNPVLAGSCDSTCSHLVVPFLLLVSLGSALACLTHTPSFMLILRGVKKEDKTLAVGIQFMFLRILAWMPSPVIHGSAIDTTCVHWALSCGRRAVCRYYNNDLLRNRFIGLQFFFKTGSVICFALVLAVLRQQDKEARTKESRSSPAVEQQLLVSGPGKKPEDSRV
Km [13]: 8.09 µM | Km [14]: 13.1 µM | Km [15]: 2250 µM
